Laboratory results reported in ChEMBL document CHEMBL3352003, “Sulfonamides with Potent Inhibitory Action and Selectivity against the α-Carbonic Anhydrase from Vibrio cholerae” (ACS Med Chem Lett, 2014).

Assay: Inhibition of Vibrio cholerae cytosolic carbonic anhydrase by stopped flow CO2 hydration assay
How it was run: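 Stopped-flow measurement of the enzyme-catalysed CO2 hydration activity; inhibition is reported as KI (nM).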

Structure (SMILES)	Ki [nM]
CC(=O)NC(CCCCNC(=O)OC(C)(C)C)C(=O)Nc1cccc(S(N)(=O)=O)c1 (stereo unspecified)	8.8
CC(C)(C)OC(=O)NCCCC(=O)NCc1ccc(S(N)(=O)=O)cc1	6.1
CC(C)(C)OC(=O)NCCCC(=O)NCCc1ccc(S(N)(=O)=O)cc1	304
NCCCC(=O)NCc1ccc(S(N)(=O)=O)cc1	65.3
NCCCC(=O)NCCc1ccc(S(N)(=O)=O)cc1	77
CC(C)(C)OC(=O)/N=C(\NCCCC(=O)NCc1ccc(S(N)(=O)=O)cc1)NC(=O)OC(C)(C)C	5.8
CC(C)(C)OC(=O)/N=C(\NCCCC(=O)NCCc1ccc(S(N)(=O)=O)cc1)NC(=O)OC(C)(C)C	95.2
N=C(N)NCCCC(=O)NCc1ccc(S(N)(=O)=O)cc1	6.4
N=C(N)NCCCC(=O)NCCc1ccc(S(N)(=O)=O)cc1	29.1
CC(=O)NC(CCCCNC(=O)OC(C)(C)C)C(=O)NCc1ccc(S(N)(=O)=O)cc1 (stereo unspecified)	8.9
CC(=O)NC(CCCCNC(=O)OC(C)(C)C)C(=O)NCCc1ccc(S(N)(=O)=O)cc1 (stereo unspecified)	76.7
CC(=O)NC(CCCCN)C(=O)NCc1ccc(S(N)(=O)=O)cc1 (stereo unspecified)	29.1
CC(=O)NC(CCCCN)C(=O)NCCc1ccc(S(N)(=O)=O)cc1 (stereo unspecified)	66.5
CC(=O)NC(CCCCN/C(=N/C(=O)OC(C)(C)C)NC(=O)OC(C)(C)C)C(=O)NCc1ccc(S(N)(=O)=O)cc1 (stereo unspecified)	9.1
CC(=O)NC(CCCCN/C(=N/C(=O)OC(C)(C)C)NC(=O)OC(C)(C)C)C(=O)NCCc1ccc(S(N)(=O)=O)cc1 (stereo unspecified)	9.3
CC(=O)NC(CCCCNC(=N)N)C(=O)NCc1ccc(S(N)(=O)=O)cc1 (stereo unspecified)	8.8
CC(=O)NC(CCCCNC(=N)N)C(=O)NCCc1ccc(S(N)(=O)=O)cc1 (stereo unspecified)	36.8
CC(C)(C)OC(=O)NCCCC(=O)Nc1cccc(S(N)(=O)=O)c1	7.6
CC(C)(C)OC(=O)NCCCC(=O)Nc1ccc(S(N)(=O)=O)cc1	6.9
COC(=O)C(CCCCNC(=O)OCc1ccccc1)NC(=O)c1ccc(S(N)(=O)=O)cc1 (stereo unspecified)	6.2
